Measured values taken from PMC3586205 (European journal of pharmacology, 2012).
Read-outs that look alike come from different tables or passages of the source.

Tests used:
[1] = system: tail flick latency in mice; assay: Tail flick antinociception, mouse test battery; format: in vivo
In short: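 Baseline tail-flick latency was taken to radiant heat (bright light) before i.v. injection of vehicle (ethanol:Emulphor-620:saline 1:1:18) or test compound. Latency was re-measured 20 min post-injection with a 10 s cutoff. Result expressed as %MPE = [(test−control latency)/(10−control)] × 100, separate groups per dose.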

food intake in mice = assay: Feeding behavior: 1-h food intake after 24-h food deprivation; format: in vivo
[2] = biological target: human cannabinoid CB1 receptor (Homo sapiens, UniProt P21554); assay: Cannabinoid CB1 receptor radioligand binding, displacement of [3H]CP55,940
[3] = system: spontaneous activity in mice; assay: Spontaneous; format: in vivo
In short: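 Separate groups of mice per dose were injected i.v. with vehicle (ethanol:Emulphor-620:saline 1:1:18) or test compound. Five minutes later each was placed in an activity chamber for 10 min. Total photobeam interruptions were counted and expressed as % inhibition of the vehicle group. ED50s were derived by log-dose linear regression, taking 90% inhibition as maximal.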

[4] = system: rectal temperature in mice; assay: Rectal temperature, mouse test battery; format: in vivo
[5] = system: cannabinoid agonist-like effects in mice; assay: In vivo test battery; conditions: doses up to 30 mg/kg (heterodimer 6b i.p.)
In short: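 Separate groups of mice per dose received test compound in 95% sesame oil/5% dimethylacetamide i.p. Rectal temperature and baseline tail-flick latency were taken before injection. At 40 min mice were put in photobeam activity chambers for 5 min. Tail-flick and temperature were re-measured immediately on removal. Ring immobility was not run.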

ring immobility in mice = assay: Ring immobility, mouse test battery; format: in vivo; conditions: 30 mg/kg i.v.
[6] = i.p., doses not stated in text (Fig. 2)

Chain of human cannabinoid CB1 receptor (P21554 whole entry): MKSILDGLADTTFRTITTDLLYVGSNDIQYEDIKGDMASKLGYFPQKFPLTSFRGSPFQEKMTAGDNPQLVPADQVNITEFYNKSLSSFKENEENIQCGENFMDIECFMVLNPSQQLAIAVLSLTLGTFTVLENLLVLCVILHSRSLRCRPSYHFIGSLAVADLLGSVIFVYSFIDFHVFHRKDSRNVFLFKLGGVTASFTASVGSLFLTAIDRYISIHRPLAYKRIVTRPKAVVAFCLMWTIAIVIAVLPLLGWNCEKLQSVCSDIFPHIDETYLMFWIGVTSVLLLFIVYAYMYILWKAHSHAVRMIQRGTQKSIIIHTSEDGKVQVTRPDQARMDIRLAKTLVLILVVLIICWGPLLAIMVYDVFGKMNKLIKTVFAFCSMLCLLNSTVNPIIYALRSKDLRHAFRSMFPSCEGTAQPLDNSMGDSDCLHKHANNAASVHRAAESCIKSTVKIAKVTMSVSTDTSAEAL

Row | Compound | effect on food intake (food intake in mice; [6]) | %MPE tail flick (maximum effect) ([1]; 30 mg/kg i.v.) | Ki [2] | SA, % inhibition of activity of vehicle control group (maximum effect) ([3]; 30 mg/kg i.v.) | activity in test battery when tested alone [5] | other results
1 | CC1=CC[C@@H]2[C@@H](C1)c1c(O)cc(C(C)(C)CCCCC(=O)NCCc3ccc(S(N)(=O)=O)cc3)cc1OC2(C)C [Compound O-606, 6-[(6aR,10aR)-1-hydroxy-6,6,9-trimethyl-6a,7,10,10a-tetrahydro-6H-benzo[c]chromen-3-yl]-6-methyl-N-(4-sulfamoyl-phenyethyl)heptanamide] | failed to affect food intake |  |  |  |  | %MPE tail flick (maximum effect) ([1]; 100 mg/kg i.v.): inactive (100); Ki ([2]; read-out: CB1 Ki (± SEM), displacement of [3H]CP55,940): 29 nM; SA, % inhibition of activity of vehicle control group (maximum effect) ([3]; 100 mg/kg i.v.): 60% (100); RT (maximum effect) ([4]; 100 mg/kg i.v.): inactive (100)
2 | CC1=CC[C@@H]2[C@@H](C1)c1c(O)cc(C(C)(C)CCCCCC(=O)NCCc3ccc(S(N)(=O)=O)cc3)cc1OC2(C)C [Compound O-1689, 7-[(6aR,10aR)-1-hydroxy-6,6,9-trimethyl-6a,7,10,10a-tetrahydro-6H-benzo[c]chromen-3-yl]-7-methyl-N-(4-sulfamoylphenethyl]octanamide] | failed to affect food intake | inactive (30) | 38 nM | 46% (30) |  | 
3 | CCCc1cc(C(=O)NN2CCCCC2)cc(-c2ccc(Cl)cc2Cl)c1-c1ccc(Cl)cc1 [Compound O-1788, 4-(4-chlorophenyl)-3-(2,4-dichlorophenyl)–N-(piperidin-1-yl)-5-propylbenzamide] |  | inactive (30) | 166 nM | inactive (30) | inactive | decrease in feeding compared to vehicle (food intake in mice; 56 mg/kg i.p., 60 min pre-session, significant): 56%; RI (maximum effect) (ring immobility in mice): inactive (30); RT, change in rectal temperature (maximum effect) ([4]; 30 mg/kg i.v.): inactive (30)
4 | Cc1c(C(=O)NCCCCCCCN(C)CCCCCCCNC(=O)c2nn(-c3ccc(Cl)cc3Cl)c(-c3ccc(Cl)cc3)c2C)nn(-c2ccc(Cl)cc2Cl)c1-c1ccc(Cl)cc1 [Heterodimer 6b, N,N′-[(methylimino)diheptane-7,1-diyl]bis[5-(4-chlorophenyl)-1-(2,4-dichlorophenyl)-4-methyl-1H-pyrazole-3-carboxamide]] |  |  |  |  | inactive | effect on food intake (food intake in mice; doses up to 30 mg/kg i.p.): failed to alter food intake
